p47phox inh: blocks human p47phox regulatory protein of NADPH oxidases; inhibition, % at 24.7 µM; p47phox/p22phox peptide binding, fluorescence polarization, 2 h; AID 1274; actives 0.53% (n = 220,000);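 note: 0% = p47phox with labelled peptide and 100% = labelled peptide alone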
Target sequence (P14598 whole entry, looked up): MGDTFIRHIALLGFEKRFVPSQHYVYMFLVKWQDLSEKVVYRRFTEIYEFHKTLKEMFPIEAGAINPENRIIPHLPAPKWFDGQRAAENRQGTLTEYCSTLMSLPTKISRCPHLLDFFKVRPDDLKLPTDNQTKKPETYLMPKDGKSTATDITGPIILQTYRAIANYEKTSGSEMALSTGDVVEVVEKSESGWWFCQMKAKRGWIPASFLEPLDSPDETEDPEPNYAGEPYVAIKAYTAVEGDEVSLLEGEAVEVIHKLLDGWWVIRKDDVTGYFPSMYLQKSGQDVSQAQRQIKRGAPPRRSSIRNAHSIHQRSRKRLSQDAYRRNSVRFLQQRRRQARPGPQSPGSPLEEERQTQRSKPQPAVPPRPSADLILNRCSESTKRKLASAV
RBBP9 inh: human RBBP9 hydrolase inhibition; actives 0.2% (n = 220,000); AID 1515; O75884; recombinant RBBP9, FP-Rh probe fluorescence polarization; inhibition, % at 7.94 µM;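 active = inhibition above the campaign mean of all tested compounds plus 3 SD, cut at about 14% in these data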;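 note: plate controls were DMSO wells with RBBP9 for no effect and wells lacking RBBP9 protein for full effect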
Target sequence (O75884 whole entry, looked up): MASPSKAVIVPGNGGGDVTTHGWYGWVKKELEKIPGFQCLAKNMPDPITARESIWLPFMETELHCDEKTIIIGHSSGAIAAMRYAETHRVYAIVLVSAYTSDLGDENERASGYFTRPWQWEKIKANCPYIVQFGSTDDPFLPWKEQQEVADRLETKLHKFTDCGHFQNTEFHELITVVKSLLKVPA
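System: RBBP9 protein | Quantity: 2.5 µM RBBP9 dispensing solution, before mixing | Reagent: FP-Rh probe, 375 nM dispensing solution | Timing: Enzyme-compound preincubation 30 min, then probe labeling 45 min, 25 °C | Measured by: Fluorescence polarization | Read-out: % inhibition | Replication: One well per compound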
eIF4E 4G PPI: blocks eIF4E binding to eIF4G. actives 0.37% (n = 220,000). AID 782. TR-FRET eIF4E-eIF4GI(517-606) binding, 2 h. inhibition, % at 21.7 µM;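 note: 0% = full FRET control wells and 100% = background wells lacking eIF4GI fragment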
Wee1 stabilizer: inhibitors of human Wee1 degradation | P30291 | HeLa Luc-Wee1K328M stability, luciferase luminescence; 100% = proteasome inhibitor MG132 effect | reporter increase, % at 5 µM | actives 1.2% (n = 220,000) | AID 1321;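 active = activation above the mean of all tested compounds plus 3 SD, set per screening run, cut at about 8.8% in these data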;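 note: cells exposed to compound for 20 h before luminescence read; 0% = DMSO alone and 100% = MG132 at 30 µM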
14-3-3 Bad PPI: disrupts binding of bovine 14-3-3 zeta to phospho-Bad peptide; AID 781; actives 0.71% (n = 220,000); P63103; inhibition, % at 21.7 µM; TR-FRET 14-3-3zeta/Dy647-pBad peptide displacement, 1 h;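 active = inhibition above about 70%, limit read from the data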;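 note: 0% = full 14-3-3 plus peptide FRET controls and 100% = background without 14-3-3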
* = called active by the depositor; [ ] = dose if it differs, or a comment. A selection: hits, their analogues and other compounds. The true share with any hit is near 2.8%.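 Rule for the calls, unless noted: active = inhibition above about 30% (limit read from the data); inactive = the rest.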

Screening Cc1cnc([N+](=O)[O-])n1CCOC(=O)NC(=O)c1ccc(C(F)(F)F)cc1 returned p47phox inh 0.8, RBBP9 inh -0.4, eIF4E 4G PPI 1.2, Wee1 stabilizer -2.7 and 14-3-3 Bad PPI -16.1.
Screening N#C/C(=C\Nc1ccc2cn[nH]c2c1)c1nc(-c2ccccc2)cs1 returned p47phox inh -53.8, RBBP9 inh 2.2, eIF4E 4G PPI 15.6, Wee1 stabilizer -4.4 and 14-3-3 Bad PPI 85.7*.
`Cc1[nH]n(-c2cccc3ccccc23)c(=O)c1/C=N/c1sc2c(c1C#N)CCC2` gave p47phox inh -6.0, RBBP9 inh -2.3, eIF4E 4G PPI 12.4, Wee1 stabilizer -3.4 and 14-3-3 Bad PPI 7.7.
`CCOC(=O)CCc1c(C)c2ccc(OCc3cc([N+](=O)[O-])ccc3OC)c(C)c2oc1=O` gave p47phox inh 30.3*, RBBP9 inh -1.5, eIF4E 4G PPI 10.3, Wee1 stabilizer -0.7 and 14-3-3 Bad PPI 39.7.
For CN1CCN(S(=O)(=O)c2cccc(C(=O)NCc3ccccc3Cl)c2)CC1 the results were p47phox inh -6.3, RBBP9 inh -1.5, eIF4E 4G PPI 0.7, Wee1 stabilizer -4.4 and 14-3-3 Bad PPI -6.4.
Screening COc1cc(/C=C2\SC(=O)N(c3ccc(Cl)cc3)C2=O)cc([N+](=O)[O-])c1O returned p47phox inh -14.8, RBBP9 inh -2.5, eIF4E 4G PPI 71.4*, Wee1 stabilizer 0.0 and 14-3-3 Bad PPI 92.6*.
For Nc1ccc(Br)cc1-c1nc2ccccc2[nH]c1=O the results were p47phox inh -14.6, RBBP9 inh -11.0, eIF4E 4G PPI 3.3, Wee1 stabilizer 1.8 and 14-3-3 Bad PPI 3.8.
Cc1cccc(OCc2nc(-c3ccc(Br)o3)no2)c1 was read as p47phox inh -5.2, RBBP9 inh -1.8, eIF4E 4G PPI 2.8, Wee1 stabilizer -0.9 and 14-3-3 Bad PPI -15.5.
For Cc1cc(C=O)c(C)n1-c1ccc(N2CCOCC2)c([N+](=O)[O-])c1 the results were p47phox inh -10.8, RBBP9 inh -4.6, eIF4E 4G PPI -3.0, Wee1 stabilizer -1.4 and 14-3-3 Bad PPI -9.7.
For COC(=O)Cn1c(=NC(=O)c2nc3ccccc3s2)sc2cc(S(C)(=O)=O)ccc21 the results were p47phox inh -34.4, RBBP9 inh 0.5, eIF4E 4G PPI -0.6, Wee1 stabilizer -1.1 and 14-3-3 Bad PPI -11.5.
Cc1ncc(CN=Cc2ccc(Cl)cc2)c(N)n1 was read as p47phox inh -9.8, RBBP9 inh -6.7, eIF4E 4G PPI -6.1, Wee1 stabilizer 1.2 and 14-3-3 Bad PPI 0.9.
Screening COc1ccc(CN2C(=O)c3cccnc3C2Nc2cc(Cl)ccc2OC)cc1 (stereo unspecified) returned p47phox inh -1.9, RBBP9 inh -3.1, eIF4E 4G PPI 98.8*, Wee1 stabilizer 0.6 and 14-3-3 Bad PPI 95.5*[fluorescence artefact?].
For O=C(N/N=C/c1ccc([N+](=O)[O-])cc1)c1cc(C2CC2)nc2ccccc12 the results were p47phox inh -7.9, RBBP9 inh 0.6, eIF4E 4G PPI 0.7, Wee1 stabilizer -0.7 and 14-3-3 Bad PPI 6.0.
`CCOc1ccc2cc(C3CC(c4ccco4)=NN3S(C)(=O)=O)c(=O)[nH]c2c1` (stereo unspecified) gave p47phox inh -36.4, RBBP9 inh -11.6, eIF4E 4G PPI 35.7*, Wee1 stabilizer 1.7 and 14-3-3 Bad PPI 4.5.
For Cc1onc(-c2c(Cl)cccc2Cl)c1C(=O)N1CCN(c2ccccc2)CC1 the results were p47phox inh -2.0, RBBP9 inh -5.8, eIF4E 4G PPI 4.5, Wee1 stabilizer -0.5 and 14-3-3 Bad PPI -3.8.
For CN(C)CCCNS(=O)(=O)c1ccc(N2CCC(c3ccc(Cl)cc3)=N2)cc1 the results were p47phox inh 40.6*, RBBP9 inh -9.5, eIF4E 4G PPI 2.5, Wee1 stabilizer 0.2 and 14-3-3 Bad PPI 17.8.
Screening CSc1ccc(-c2nnn(CC(=O)NCc3ccccc3)n2)cc1 returned p47phox inh -8.9, RBBP9 inh -5.1, eIF4E 4G PPI -10.6, Wee1 stabilizer -0.6 and 14-3-3 Bad PPI -2.3.
`C#CCOCCOCCOCCNc1nc(N2CCN(C(=O)Cn3cc(CCO)nn3)CC2)nc(N2CCN(C(=O)[C@H]([C@@H](C)O)n3cc(CCCCN)nn3)CC2)n1` gave p47phox inh -4.8, RBBP9 inh -8.0, eIF4E 4G PPI -0.3, Wee1 stabilizer 0.2 and 14-3-3 Bad PPI 48.6.
Screening COc1ccccc1NC(=O)C(=O)N/N=C/c1ccc([N+](=O)[O-])s1 returned p47phox inh 27.5, RBBP9 inh -8.8, eIF4E 4G PPI -4.3, Wee1 stabilizer -1.9 and 14-3-3 Bad PPI 84.4*.
`O=C(O)CCC(=O)Nc1ccc(S(=O)(=O)N2CCCC2)cc1` gave p47phox inh 2.6, RBBP9 inh -6.5, eIF4E 4G PPI -9.7, Wee1 stabilizer 6.1 and 14-3-3 Bad PPI 1.1.
Screening O=C(NCc1nc2ccccc2[nH]1)C1=C[C@@H](c2ccc3c(c2)OCO3)C[C@@H](OCc2ccc(CO)cc2)O1 returned p47phox inh -25.9, eIF4E 4G PPI -4.9 and 14-3-3 Bad PPI 0.3.
Screening CCOC(=O)Nc1ccc(S(=O)(=O)NCc2ccccc2)cc1 returned p47phox inh 38.1*, RBBP9 inh -5.9, eIF4E 4G PPI 2.6, Wee1 stabilizer 5.1 and 14-3-3 Bad PPI -5.8.
Screening CC1(C)CC(=O)c2ccc(OCc3ccc([N+](=O)[O-])cc3)cc2O1 returned p47phox inh -7.8, RBBP9 inh 2.7, eIF4E 4G PPI 33.7*, Wee1 stabilizer 3.5 and 14-3-3 Bad PPI -10.5.
`COc1cc(CN(C)CCc2ccccn2)cc(OC)c1OC` gave p47phox inh 0.7, RBBP9 inh 2.5, eIF4E 4G PPI 7.6, Wee1 stabilizer 0.8 and 14-3-3 Bad PPI 73.0*.
Cc1cc(-c2n[nH]c(=S)o2)c(C)n1-c1ccccc1 was read as p47phox inh -6.7, RBBP9 inh -5.6, eIF4E 4G PPI 5.2, Wee1 stabilizer 2.1 and 14-3-3 Bad PPI -3.3.
Screening Cn1c(NC(=O)/C=C/c2ccc(Cl)c(Cl)c2)cc(=O)n(C)c1=O returned p47phox inh -18.9, RBBP9 inh 1.1, eIF4E 4G PPI 2.5, Wee1 stabilizer 2.8 and 14-3-3 Bad PPI -6.4.
Screening O=S(=O)(CCN1CCSCC1)c1ccc(Cl)cc1 returned p47phox inh -4.1, RBBP9 inh -4.5, eIF4E 4G PPI 2.0, Wee1 stabilizer -1.4 and 14-3-3 Bad PPI 1.7.
Screening O=c1[nH]c2ccccc2c(O)c1O returned p47phox inh -0.5, RBBP9 inh 15.6*, eIF4E 4G PPI 1.9, Wee1 stabilizer 1.3 and 14-3-3 Bad PPI -1.7.
Cc1[nH]c2ccc(-c3nnc(SCC(=O)c4ccc(F)cc4)o3)cc2c1C was read as p47phox inh 7.0, RBBP9 inh 1.5, eIF4E 4G PPI -2.2, Wee1 stabilizer -2.2 and 14-3-3 Bad PPI 11.6.
For Cn1nc(-c2ccccc2)c(CSc2ccccc2Cl)c1Cl the results were p47phox inh 34.2*, RBBP9 inh -5.0, eIF4E 4G PPI -6.3, Wee1 stabilizer -1.6 and 14-3-3 Bad PPI 8.8.
Screening COc1ccc(C(c2nnnn2Cc2cccs2)N2CCN(c3ccccc3F)CC2)cc1OC (stereo unspecified) returned p47phox inh -11.2, RBBP9 inh -4.9, eIF4E 4G PPI -9.7, Wee1 stabilizer 1.3 and 14-3-3 Bad PPI 82.6*.

Bioassay records deposited in PubChem by several laboratories.
